The values that follow come from ChEMBL document CHEMBL1130236, “Design and synthesis of imidazoline derivatives active on glucose homeostasis in a rat model of type II diabetes. 1. Synthesis and biological activities of N-benzyl-N'-(arylalkyl)-2-(4',5'-dihydro-1'H-imidazol-2'-yl)piperazines ” (1997).

The structures appear in SMILES notation.

The subject of assay [1] is Rattus norvegicus. Nature of the assay: The glycemia values 30 minutes after glucose administration to streptozotocin rats. The class given is functional. The procedure, abridged:
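Male Wistar rats (3-month, ~250 g) made diabetic with streptozotocin 35 mg/kg iv in citrate buffer; used 2 weeks later if basal glycemia was 7–10 mM. Single ip dose of 100 µmol/kg (hydrochloride salt), then iv glucose 0.5 g/kg under pentobarbital. Plasma glucose was read by analyzer at 30 min and expressed as % variation versus untreated STZ rats.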

The subject of assay [2] is Rattus norvegicus. Nature of the assay: The rate of glucose disappearance between 5 and 30 minutes after glucose administration. The class given is functional, organism-based. The procedure, abridged:
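In the intravenous glucose tolerance test (0.5 g/kg, saphenous vein, pentobarbital anesthesia), STZ-diabetic male Wistar rats had received a single 100 µmol/kg ip dose beforehand. Plasma glucose was sampled from the tail at 5–30 min. The glucose disappearance rate K was computed over 5–30 min and expressed as % variation versus untreated STZ rats.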

The subject of assay [3] is Rattus norvegicus. Briefly: The incremental glycemia values after glucose administration (0.5 g/kg iv), to rats treated with streptozotocin (35 mg/kg iv). Format: functional. The essentials:
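STZ (35 mg/kg iv) male Wistar rats were selected after 2 weeks with basal glycemia 7–10 mM and […]. They received 100 µmol/kg ip once before an iv glucose load. Tail blood was taken at 0, 5, 10, 15, 20 and 30 min. The glucose increment over baseline was integrated over 30 min and normalized as (treated−untreated STZ)/(untreated STZ−nondiabetic control)×100.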

In assay [4] the test system is Rattus norvegicus. Briefly: The incremental plasma insulin values over 30 minutes after glucose administration. The class given is functional. The procedure, abridged: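 Moderately diabetic STZ Wistar rats were given 100 µmol/kg ip once, then 0.5 g/kg iv glucose under pentobarbital. Tail-vein plasma from 0–30 min was stored at −20 °C, and insulin was measured by radioimmunoassay (lower limit 19.5 pmol/L). The incremental insulin over baseline was integrated over 30 min and expressed as % variation versus untreated STZ rats.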

For the compound `CCCN1CCN(Cc2ccc(Cl)cc2Cl)C(C2=NCCN2)C1` (stereo not drawn), the G30 in the assay with Rattus norvegicus [1] was determined as 80%. In the assay with Rattus norvegicus [2], this compound had a K of 104%. In the assay on Rattus norvegicus [3], the “Delta G” value amounted to 24%.

Compound `CN1CCN(Cc2ccccc2)C(C2=NCCN2)C1` (stereo not drawn) had a G30 with Rattus norvegicus [1] of 23%. The compound further showed a K in the assay with Rattus norvegicus [2] of 67%. The “Delta I” value in the assay on Rattus norvegicus [4] is listed as 16%. In addition, in the assay with Rattus norvegicus [3], the “Delta G” value was found to be 0%.

The compound `COc1cccc(CN2CCN(C)CC2C2=NCCN2)c1` (stereo not drawn) displayed a G30 in the assay on Rattus norvegicus [1] of 68%. The same compound gave a K with Rattus norvegicus [2] of 57%. In the assay with Rattus norvegicus [4], the “Delta I” value is 88%. Moreover, the “Delta G” value with Rattus norvegicus [3] was 23%.

In the case of `Clc1ccc(CN2CCN(Cc3ccc(Cl)cc3Cl)C(C3=NCCN3)C2)c(Cl)c1` (stereo not drawn), the G30 with Rattus norvegicus [1] is listed as 18%. The same compound yielded a K with Rattus norvegicus [2] of 22%. Moreover, in the assay with Rattus norvegicus [3], the “Delta G” value worked out at 0%.

In the case of `COc1cccc(CN2CCN(C)CC2C2=NCCN2)c1OC` (stereo not drawn), the G30 with Rattus norvegicus [1] is on record as 58%. Besides, the K with Rattus norvegicus [2] amounted to 55%. Moreover, the “Delta I” value with Rattus norvegicus [4] is 60%. Moreover, the “Delta G” value with Rattus norvegicus [3] worked out at 0%.

`CN1CCN(Cc2cc(Cl)cc(Cl)c2)C(C2=NCCN2)C1` (stereo not drawn) yielded a G30 in the assay on Rattus norvegicus [1] of 70%. For the same compound, in the assay on Rattus norvegicus [2], the K was 117%. Besides, the “Delta G” value in the assay with Rattus norvegicus [3] was determined as 0%.

The compound `CCCN1CCN(Cc2ccccc2Cl)C(C2=NCCN2)C1` (stereo not drawn) had a G30 in the assay on Rattus norvegicus [1] of 17%. For the same compound, the K with Rattus norvegicus [2] stood at 37%. The “Delta I” value with Rattus norvegicus [4] is 25%. Also, in the assay on Rattus norvegicus [3], the “Delta G” value was found to be 0%.

Regarding `CN1CCN(Cc2ccc(F)cc2F)C(C2=NCCN2)C1` (stereo not drawn), the G30 with Rattus norvegicus [1] is 106%. In the assay on Rattus norvegicus [2], this compound displayed a K of 97%. The “Delta G” value with Rattus norvegicus [3] worked out at 102%.

In the case of `c1ccc(C(CC2=NCCN2)c2ccccn2)cc1` (stereo not drawn) [MIDAGLIZOLE], the G30 in the assay on Rattus norvegicus [1] turned out to be 121%. Moreover, the “Delta G” value in the assay with Rattus norvegicus [3] turned out to be 32%.

Compound `CN1CCN(Cc2ccccc2F)C(C2=NCCN2)C1` (stereo not drawn) displayed a G30 with Rattus norvegicus [1] of 52%. In the assay on Rattus norvegicus [2], the K worked out at 108%. Moreover, in the assay on Rattus norvegicus [3], the “Delta G” value turned out to be 72%.

In the assay on Rattus norvegicus [1], `CN1CCN(Cc2cccc(Cl)c2Cl)C(C2=NCCN2)C1` (stereo not drawn) had a G30 of 36%. In the assay with Rattus norvegicus [2], the K was found to be 53%. Also, in the assay with Rattus norvegicus [3], the “Delta G” value is 0%.

`CC(C)N1CCN(Cc2ccccc2Cl)CC1C1=NCCN1` (stereo not drawn) yielded a G30 with Rattus norvegicus [1] of 96%. In the assay with Rattus norvegicus [2], this compound had a K of 95%. Besides, in the assay on Rattus norvegicus [3], the “Delta G” value is 112%.

In turn, `CCN1CCN(Cc2ccccc2Cl)CC1C1=NCCN1` (stereo not drawn) had a G30 in the assay with Rattus norvegicus [1] of 50%. In the assay on Rattus norvegicus [2], the K was found to be 106%. Moreover, the “Delta G” value in the assay on Rattus norvegicus [3] came to 70%.

Turning to `c1ccc2c(c1)OCC(C1=NCCN1)O2` (stereo not drawn) [IDAZOXAN], in the assay with Rattus norvegicus [1], the G30 is 48%. In the assay with Rattus norvegicus [2], this compound returned a K of 79%. Also, in the assay with Rattus norvegicus [3], the “Delta G” value turned out to be 8%.

Regarding `CN1CCN(Cc2ccccc2Cl)CC1C1=NCCN1` (stereo not drawn), the G30 in the assay on Rattus norvegicus [1] is on record as 97%. Also, the K in the assay on Rattus norvegicus [2] worked out at 148%. Moreover, the “Delta G” value with Rattus norvegicus [3] was found to be 93%.

The compound `CN1CCN(Cc2ccc(Cl)cc2Cl)C(C2=NCCN2)C1` (stereo not drawn) had a G30 with Rattus norvegicus [1] of 112%. The “Delta I” value with Rattus norvegicus [4] came to 221%. In addition, the “Delta G” value in the assay on Rattus norvegicus [3] amounted to 105%.

The compound `Clc1ccccc1CN1CCN(Cc2ccccc2Cl)C(C2=NCCN2)C1` (stereo not drawn) showed a G30 in the assay on Rattus norvegicus [1] of 0%. Besides, in the assay with Rattus norvegicus [2], the K was 36%. Moreover, the “Delta G” value in the assay with Rattus norvegicus [3] is reported as 0%.

Compound `CCN1CCN(Cc2ccccc2Cl)C(C2=NCCN2)C1` (stereo not drawn) had a G30 in the assay with Rattus norvegicus [1] of 38%. For the same compound, in the assay on Rattus norvegicus [2], the K was 34%. For the same compound, the “Delta G” value in the assay on Rattus norvegicus [3] turned out to be 108%.

In the assay on Rattus norvegicus [1], `CN1CCN(Cc2ccc(Cl)cc2Cl)CC1C1=NCCN1` (stereo not drawn) came in with a G30 of 102%. The K in the assay on Rattus norvegicus [2] was determined as 152%. Also, the “Delta G” value in the assay on Rattus norvegicus [3] was found to be 34%.

For `c1ccc(CN2CCN(Cc3ccccc3)C(C3=NCCN3)C2)cc1` (stereo not drawn), in the assay on Rattus norvegicus [1], the G30 is given as 33%. In the assay with Rattus norvegicus [2], this compound had a K of 43%. Moreover, in the assay on Rattus norvegicus [3], the “Delta G” value is given as 0%.

`CN1CCN(Cc2ccc(Cl)c(Cl)c2)C(C2=NCCN2)C1` (stereo not drawn) had a G30 with Rattus norvegicus [1] of 47%. In the assay on Rattus norvegicus [2], this compound displayed a K of 42%. Further, in the assay on Rattus norvegicus [3], the “Delta G” value is recorded as 36%.

`CN1CCN(Cc2ccccc2Cl)C(C2=NCCN2)C1` (stereo not drawn) registered a G30 in the assay on Rattus norvegicus [1] of 103%. The compound also came in with a K in the assay on Rattus norvegicus [2] of 98%. Further, the “Delta I” value with Rattus norvegicus [4] worked out at 109%. Besides, the “Delta G” value with Rattus norvegicus [3] was found to be 81%.

In the assay on Rattus norvegicus [1], `CC(C)N1CCN(Cc2ccccc2Cl)C(C2=NCCN2)C1` (stereo not drawn) registered a G30 of 83%. The compound further had a K in the assay with Rattus norvegicus [2] of 44%. Also, in the assay on Rattus norvegicus [3], the “Delta G” value was 84%.

As to `CN1CCN(Cc2cccc(Cl)c2)C(C2=NCCN2)C1` (stereo not drawn), in the assay on Rattus norvegicus [1], the G30 worked out at 23%. This compound also yielded a K in the assay with Rattus norvegicus [2] of 39%. For the same compound, the “Delta G” value in the assay with Rattus norvegicus [3] was 0%.

Regarding `CN1CCN(Cc2ccc(Cl)cc2)C(C2=NCCN2)C1` (stereo not drawn), the G30 with Rattus norvegicus [1] is listed as 68%. The K in the assay on Rattus norvegicus [2] amounted to 110%. In the assay with Rattus norvegicus [3], the “Delta G” value was found to be 0%.

Turning to `CN1CCN(Cc2c(Cl)cccc2Cl)C(C2=NCCN2)C1` (stereo not drawn), in the assay on Rattus norvegicus [1], the G30 is on record as 59%. This compound also registered a K in the assay with Rattus norvegicus [2] of 107%. Besides, the “Delta G” value in the assay with Rattus norvegicus [3] turned out to be 103%.

`CN1CCN(Cc2ccccc2C(F)(F)F)C(C2=NCCN2)C1` (stereo not drawn): the G30 with Rattus norvegicus [1] is 64%. The compound also returned a K in the assay with Rattus norvegicus [2] of 63%. In the assay with Rattus norvegicus [3], the “Delta G” value came to 94%.

In the assay on Rattus norvegicus [1], `Clc1ccccc1CN1CCNCC1C1=NCCN1` (stereo not drawn) yielded a G30 of 0%. In the assay on Rattus norvegicus [2], this compound yielded a K of 11%. In addition, in the assay on Rattus norvegicus [3], the “Delta G” value worked out at 0%.

Take `COc1ccccc1CN1CCN(C)CC1C1=NCCN1` (stereo not drawn): the G30 in the assay with Rattus norvegicus [1] came to 56%. In the assay with Rattus norvegicus [2], this compound displayed a K of 39%. Besides, the “Delta G” value with Rattus norvegicus [3] is 47%.

Take `CC(C)CN1CCN(Cc2ccc(Cl)cc2Cl)C(C2=NCCN2)C1` (stereo not drawn): the G30 in the assay on Rattus norvegicus [1] is recorded as 95%. In addition, the K in the assay on Rattus norvegicus [2] was found to be 119%. The “Delta I” value in the assay with Rattus norvegicus [4] is 623%. In addition, the “Delta G” value with Rattus norvegicus [3] was found to be 110%.

The compound `Cc1ccccc1CN1CCN(C)CC1C1=NCCN1` (stereo not drawn) yielded a G30 in the assay on Rattus norvegicus [1] of 48%. Besides, the K in the assay on Rattus norvegicus [2] worked out at 81%. The “Delta G” value in the assay with Rattus norvegicus [3] is 24%.
